Source: PubChem (Broad Institute)
Pf Dd2 inh – P. falciparum Dd2 growth inhibition; SYBR Green, 72 h; stronger effect = lower value; activity change, % at 10 µM; actives 2.3% (n = 94,000); AID 1159554; in the data active means activity change below about -80%; inconclusive means no clear call, values can overlap the other calls
IDH1 mut inh – inhibitors of human IDH1 R132H. inhibition, % at 10 µM. AID 624101. IDH1 R132H reductase, diaphorase/resazurin fluorescence, 60 min. O75874. actives 0.18% (n = 70,000); in the data active means inhibition above about 34%; inconclusive means no clear call, values can overlap the other calls; inactive means below about 11%;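 further: 0% = DMSO and 100% = no enzyme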
T cruzi growth-1 – blocks T. cruzi growth in NIH3T3 culture. T. cruzi beta-gal in NIH3T3, GalScreen luminescence, 90 h. inhibition, % at 8.34 µM. actives 5.9% (n = 77,000). AID 624255;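 active means mean inhibition above about 93%, with at least 55% of replicates each passing it, limit read from the data, passing the limit was not always enough; inconclusive means only one of those two conditions holds; inactive means neither condition holds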
GASC1 inh – inhibitors of human demethylase GASC-1 KDM4C. Q9H3R0. inhibition, % at 12.5 µM. GST-KDM4C 2-372, H3K9me3 peptide, LANCE TR-FRET. actives 0.15% (n = 96,000). AID 720574;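 active means mean replicate inhibition above about 25%, with at least 55% of replicates also reaching it, limit read from the data, passing the limit was not always enough; inconclusive means only one of those two conditions met; inactive means neither condition met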
Target sequence (Q9H3R0 2-372 limits assumed): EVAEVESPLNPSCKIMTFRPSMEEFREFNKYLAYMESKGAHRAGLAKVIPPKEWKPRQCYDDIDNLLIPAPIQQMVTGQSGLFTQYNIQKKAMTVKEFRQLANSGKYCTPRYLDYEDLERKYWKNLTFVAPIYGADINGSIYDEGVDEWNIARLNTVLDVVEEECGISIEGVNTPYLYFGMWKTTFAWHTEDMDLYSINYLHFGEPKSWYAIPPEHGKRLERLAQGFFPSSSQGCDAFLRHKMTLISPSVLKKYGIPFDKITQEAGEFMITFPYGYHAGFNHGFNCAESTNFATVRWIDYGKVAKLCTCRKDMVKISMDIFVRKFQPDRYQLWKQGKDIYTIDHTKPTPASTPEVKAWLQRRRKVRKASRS
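Compound: one test concentration per compound; Material: GST-GASC-1 enzyme fragment 2-372; Amount: GASC-1 enzyme at 10 nM final in reaction; Also added: H3K9me3 peptide substrate, Fe(II), 2-oxoglutarate; Technique: LANCE TR-FRET; Times: 30 min demethylation and 1 h detection at room temperature.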
T cruzi growth-2 – blocks T. cruzi growth in NIH3T3 host cells; AID 651739; shares compounds with T cruzi growth-1; T. cruzi beta-gal in NIH3T3, GalScreen luminescence, 90 h; actives 72% (n = 5,600); inhibition, % at 8.35 µM;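 active means mean replicate inhibition above about 95% and at least 55% of replicates individually reaching it, limit read from the data; inconclusive means only one of the two criteria is met; inactive means neither criterion is met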
T cruzi growth-3 – Trypanosoma cruzi proliferation inhibition. T. cruzi beta-gal in NIH3T3, GalScreen luminescence, 90 h. shares compounds with T cruzi growth-1. inhibition, % at 2.09 µM. actives 21% (n = 5,600). AID 651740;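 active means mean inhibition above about 95%, with at least 55% of replicates also reaching it, limit read from the data; inconclusive means meets just one of the two conditions; inactive means meets neither condition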;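 further: plate controls were neutral control median for no effect and positive control median for full effect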
3T3 cytotox – kills mouse NIH/3T3 fibroblasts; actives 14% (n = 5,600); AID 651742; NIH/3T3 viability, CellTiter-Glo ATP luminescence, 90 h; shares compounds with T cruzi growth-1; cytotoxicity (signal decrease), % at 8.35 µM;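 active means mean signal decrease across replicates above about 35% based on untreated-well scatter, with enough replicates individually passing, limit read from the data; inconclusive means no rule stated though some were filed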;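 further: 0% = median of neutral control wells and 100% = median of positive control wells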
NIH3T3 tox 2 – NIH/3T3 (mouse) viability loss; AID 651744; shares compounds with T cruzi growth-1; inhibition, % at 24.9 µM; NIH/3T3 viability, CellTiter-Glo ATP luminescence, 90 h; actives 56% (n = 5,600);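 active means mean loss of cell viability signal at or above a set limit, and enough replicates individually reaching it; inconclusive means meets only the mean limit or only the replicate share; inactive means meets neither condition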;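 further: 0% = median of neutral control wells and 100% = median of positive control wells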
Active calls of the source: *; ? = inconclusive; . = no result shown. A selection: hits, their analogues and other compounds. The true share with any hit is near 5.8%.

SMILES	Pf Dd2 inh	IDH1 mut inh	T cruzi growth-1	GASC1 inh	T cruzi growth-2	T cruzi growth-3	3T3 cytotox	NIH3T3 tox 2
Cc1ccc(-c2ccc3c(c2)O[C@@H](CN(C)C(=O)C2CCCCC2)[C@@H](C)CN([C@H](C)CO)S3(=O)=O)cc1	-68	.	123*	-2	99*	93	13	106*
N#Cc1cccc(-c2ccc([C@@H]3[C@H]4CN(C(=O)Nc5cccc(F)c5)CCCCN4[C@H]3CO)cc2)c1	-40	.	93	-1	.	.	.	.
Cc1ccc(S(=O)(=O)N(C)C[C@@H]2OCCCC[C@@H](C)Oc3ccc(NC(=O)Nc4ccc(F)cc4)cc3C(=O)N([C@@H](C)CO)C[C@@H]2C)cc1	-85*	1	107*	1	111*	105*	1	47*
OC[C@@H]1[C@H](c2ccc(-c3ccc(F)cc3)cc2)[C@@H]2CN(Cc3cccnc3)CCCCN12	-40	.	123*	0	106*	66	28	95*
O=C(C[C@@H]1CC[C@H]2[C@@H](COC[C@H](O)CN2S(=O)(=O)c2cccc(Cl)c2)O1)Nc1ccc(-c2ccccc2)cc1	-2	.	?	-3	110*	72	22	105*
C[C@H]1CN([C@@H](C)CO)S(=O)(=O)c2ccc(-c3ccccc3)cc2O[C@@H]1CN(C)C(=O)Nc1ccccc1F	-79	0	-40	1	.	.	.	.
C[C@@H]1CN([C@H](C)CO)C(=O)c2cc(C3=CCCC3)cnc2O[C@H]1CN(C)C(=O)Nc1ccc(C(F)(F)F)cc1	-20	.	102*	0	98*	44	23	59*
COc1ccc(NC(=O)Nc2ccc3c(c2)C(=O)N([C@@H](C)CO)C[C@@H](C)[C@H](CN(C)Cc2ccc(Cl)c(Cl)c2)OCCCC[C@H](C)O3)cc1	40	2	97*	1	99*	103*	18	21
CNC(=O)C[C@@H]1CC[C@@H]2[C@H](COc3ccc(NC(=O)c4ccc5c(c4)OCO5)cc3C(=O)N2C)O1	8	.	34	0	.	.	.	.
N#Cc1ccc(-c2ccc3c(c2)[C@H]2[C@H](CCN2C(=O)c2ccc4c(c2)OCO4)[C@H](CO)N3)cc1	-21	.	25	-3	.	.	.	.
C[C@@H]1CCCCO[C@H](CN(C)S(=O)(=O)c2ccc(F)cc2)[C@H](C)CN([C@@H](C)CO)C(=O)c2cc(NS(=O)(=O)c3ccc(Cl)cc3)ccc2O1	-16	.	92	0	.	.	.	.
C[C@H](CO)N1C[C@H](C)[C@@H](CN(C)Cc2cncnc2)Oc2cc(/C=C/c3ccccc3)ccc2S1(=O)=O	-52	0	121*	-4	98*	102*	41*	81*
Cc1ccccc1-c1ccc([C@@H]2[C@H](CO)N3CCCCN(S(=O)(=O)c4cn(C)cn4)C[C@@H]23)cc1	9	.	63	1	.	.	.	.
COc1cccc(-c2ccc3c(c2)[C@@H]2[C@@H](CCN2C(=O)C2CCC2)[C@@H](CO)N3)c1	-33	.	19	-1	.	.	.	.
C[C@@H]1CCCCO[C@H](CN(C)C(=O)Nc2ccc(C(F)(F)F)cc2)[C@H](C)CN([C@@H](C)CO)C(=O)c2cc(NS(=O)(=O)c3ccc(F)cc3)ccc2O1	-46	-1	79	0	.	.	.	.
C[C@@H]1CCCCO[C@@H](CN(C)Cc2ccc(C(F)(F)F)cc2)[C@@H](C)CN([C@@H](C)CO)C(=O)c2cc(NC(=O)Nc3ccc4c(c3)OCO4)ccc2O1	-8	1	85	-1	.	.	.	.
C[C@@H]1CCCCO[C@H](CN(C)Cc2ccc(C(F)(F)F)cc2)[C@@H](C)CN([C@@H](C)CO)C(=O)c2cc(NC(=O)Nc3ccc(C(F)(F)F)cc3)ccc2O1	-65	.	83	0	.	.	.	.
CCN(C[C@@H]1[C@@H](c2ccccc2)[C@@H](CO)N1C(=O)C1CC1)C(=O)NC1CCCC1	3	.	16	-2	.	.	.	.
COc1ccc(NC(=O)Nc2ccc3c(c2)C(=O)N([C@@H](C)CO)C[C@@H](C)[C@H](CN(C)Cc2ccc(Cl)c(Cl)c2)OCCCC[C@@H](C)O3)cc1	-70	2	126*	-1	100*	117*	20	31
Cc1cc(O)c(Cc2c(O)cc(C)oc2=O)c(=O)o1	.	0	.	.	.	.	.	.
C[C@@H]1CN([C@@H](C)CO)C(=O)c2cccc(NC(=O)c3ccncc3)c2O[C@H]1CN(C)Cc1ccc(-c2ccccc2)cc1	-28	.	105*	3	83	82	31	55*
COc1ccc(C#Cc2ccc3c(c2)O[C@H](CN(C)C(=O)NC2CCCCC2)[C@H](C)CN([C@H](C)CO)S3(=O)=O)cc1	-61	-2	?	-3	?	113*	-9	8
O=C(c1ccncc1)N1CC[C@H]2[C@H](CO)Nc3ccc(-c4ccc(F)cc4)cc3[C@H]21	26	.	99*	-2	94	34	-12	3
CCCC#Cc1ccc2c(c1)O[C@H](CN(C)Cc1cccnc1)[C@@H](C)CN([C@@H](C)CO)S2(=O)=O	-58	9	128*	0	102*	104*	43*	104*
C[C@@H]1CN([C@H](C)CO)C(=O)c2c(c3ccccc3n2C)-c2ccccc2CO[C@@H]1CN(C)S(=O)(=O)c1ccc(C#N)cc1	-39	1	-12	1	.	.	.	.
SMILES	Pf Dd2 inh	IDH1 mut inh	T cruzi growth-1	GASC1 inh	T cruzi growth-2	T cruzi growth-3	3T3 cytotox	NIH3T3 tox 2
C[C@H](CO)N1C[C@H](C)[C@@H](CN(C)Cc2ccc(C(F)(F)F)cc2)Oc2c(NC(=O)C3CCOCC3)cccc2C1=O	-34	2	59	-1	.	.	.	.
O=C(Nc1cccc(F)c1)N[C@@H]1CC[C@H](CCNS(=O)(=O)c2cccc(Cl)c2)O[C@@H]1CO	-20	-1	153*	0	18	8	-1	1
Cc1cccc(-c2ccc([C@H]3[C@H]4CN(C(=O)c5cccnc5)CCCCN4[C@H]3CO)cc2)c1	-4	.	109*	2	?	27	12	26*
COc1ccc(C#Cc2ccc3c(c2)[C@@H]2[C@@H](CCN2C(=O)C2CC2)[C@@H](CO)N3)cc1	-48	.	109*	-2	110*	34	20	46*
C[C@@H]1CCCCO[C@@H](CN(C)S(=O)(=O)c2cn(C)cn2)[C@H](C)CN([C@H](C)CO)C(=O)c2cc(NS(C)(=O)=O)ccc2O1	40	-5	33	0	.	.	.	.
C[C@H]1CCCCO[C@H](CN(C)C(=O)NC2CCCCC2)[C@@H](C)CN([C@@H](C)CO)C(=O)c2cc(NS(=O)(=O)c3ccccc3)ccc2O1	-67	.	103*	-2	67	16	-32	-6
COc1ccc(CN(C)C[C@H]2OCCCC[C@H](C)Oc3ccc(NC(=O)Nc4cccc5ccccc45)cc3C(=O)N([C@@H](C)CO)C[C@H]2C)cc1	?	2	?	-4	106*	92	25	?
O=C(Nc1ccccc1)[C@@H]1[C@@H](CO)[C@@H]2Cn3c(cccc3=O)[C@H]1N2Cc1ccncc1	2	.	100*	1	?	13	-1	4
CCCN(C)C[C@@H]1Oc2cc(C#CC3CCCC3)ccc2S(=O)(=O)N([C@@H](C)CO)C[C@H]1C	-54	-2	103*	4	108*	77	39*	104*
